Screening results: PubChem BioAssay, Sanford-Burnham Center for Chemical Genomics
SENP7 inh: blocks the human protease SENP7; Q9BQF6; inhibition, % at 5 µM; 1.5% of 330,000 active; recombinant SENP7, Z-RLRGG-aminoluciferin luminescence, 40 min;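 active = inhibition above about 50% at the single test dose, limit read from the data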
Target sequence (Q9BQF6 706-1050 limits assumed): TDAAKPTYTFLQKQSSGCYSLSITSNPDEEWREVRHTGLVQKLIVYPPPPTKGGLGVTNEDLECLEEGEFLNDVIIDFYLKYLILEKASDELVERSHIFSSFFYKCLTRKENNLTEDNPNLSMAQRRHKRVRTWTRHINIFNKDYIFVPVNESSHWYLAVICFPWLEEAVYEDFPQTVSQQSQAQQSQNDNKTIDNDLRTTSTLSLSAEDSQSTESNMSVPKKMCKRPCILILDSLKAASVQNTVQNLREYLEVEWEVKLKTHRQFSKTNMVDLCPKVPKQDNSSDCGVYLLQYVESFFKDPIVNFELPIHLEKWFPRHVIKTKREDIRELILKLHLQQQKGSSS
SENP6 block: blocks the human protease SENP6 | Q9GZR1 | Recombinant SENP6 catalytic domain, aminoluciferin luminescence | inhibition, % at 10 µM | 1.8% of 330,000 active | AID 2599;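 active = inhibition above about 50% at the single tested dose, limit read from the data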
UBC13 inh: human UBC13 polyubiquitination inhibition; 0.47% of 330,000 active; UBC13 polyubiquitin chain formation, TR-FRET; inhibition, % at 20 µM; in the data active = inhibition above about 45%, passing the limit was not always enough
Apaf1 inhib: inhibitors of human Apaf-1 apoptosome. inhibition, % at 20 µM. AID 489030. 0.71% of 330,000 active. O14727. reconstituted apoptosome caspase-3 activity, DEVD-Rh110 fluorescence; active = inhibition of at least 40% at 20 µM
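detection = Rh110 fluorescence intensity | test system = biochemical Apaf-1 apoptosome reconstitution | also added = cytochrome c and DEVD-Rh110 substrate | schedule = 30 min plus 50 min, RT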
SENP8 block-1: blocks human SENP8 cleavage of Nedd8 substrate | Q96LD8 | 0.64% of 360,000 active | recombinant SENP8, Nedd8 substrate fluorescence | inhibition, % at 20 µM | AID 602440; in the data active = inhibition mostly above about 40%, no sharp cut-off; inactive = mostly below about 27%
SENP8 block-2: blocks the human protease SENP8 | 1.2% of 330,000 active | inhibition, % at 10 µM | purified SENP8, Z-RLRGG-aminoluciferin cleavage, luminescence | Q96LD8; in the data active = inhibition above about 50%
SENP8 confirm: confirmation of human SENP8 protease inhibitors | shares compounds with SENP7 inh | Recombinant SENP8, Z-RLRGG-aminoluciferin luminescence, 60 min | inhibition, % at 12.5 µM | 40% of 6,200 active;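 active = mean inhibition across replicates above about 50%, limit read from the data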
SENP6 conf: human SENP6 inhibition, confirmed | shares compounds with SENP7 inh | recombinant SENP6, Z-RLRGG-aminoluciferin luminescence | inhibition, % at 12.5 µM | 58% of 6,200 active
SENP7 conf: confirmation of human SENP7 protease inhibitors | shares compounds with SENP7 inh | 69% of 6,200 active | inhibition, % at 12.5 µM | recombinant SENP7, Z-RLRGG-aminoluciferin luminescence, 40 min
Casp3 SENP sel: selectivity test for SENP inhibitors: human caspase-3 inhibition; 60% of 6,200 active; purified caspase-3, Z-DEVD-aminoluciferin luminescence, 60 min; inhibition, % at 12.5 µM; shares compounds with SENP7 inh;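 active = mean inhibition above about 50%, limit read from the data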
SENP luc ctr: interferes with luciferase luminescence in SENP counter-screen. AID 488919. Pre-incubated SENP8/Z-RLRGG-aminoluciferin, luciferase luminescence interference. inhibition, % at 12.5 µM. 39% of 6,200 active. shares compounds with SENP7 inh;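 active = mean inhibition above about 50% when retested at one dose, limit read from the data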
A number is an active result; 0 = inactive; - = not tested or not shown. A selection: hits, their analogues and other compounds. The true share with any hit is near 3%.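 Rule for the calls, unless noted: active = mean inhibition above about 50% in the one-dose retest (limit read from the data); inactive = the rest.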

SMILES	SENP7 inh	SENP6 block	UBC13 inh	Apaf1 inhib	SENP8 block-1	SENP8 block-2	SENP8 confirm	SENP6 conf	SENP7 conf	Casp3 SENP sel	SENP luc ctr
CCOC(=O)c1cc(=O)n2c(nc3ccccc32)[nH]1	79	84	0	0	0	76	82	83	96	94	56
Cc1[nH][nH]c(=O)c1C(c1cc2c(cc1Br)OCO2)c1c(C)[nH][nH]c1=O	0	0	0	0	0	0	-	-	-	-	-
Cc1c(NC(=O)c2cc3c(s2)CCCC3)c(=O)n(-c2ccccc2)n1C	0	0	0	0	0	61	0	0	0	0	0
O=C(NCC(F)(F)F)c1[nH]c(C(F)(F)F)nc1-c1ccccc1	-	-	-	-	0	-	-	-	-	-	-
CC(C)(C)S(=O)N1Cc2cc(C(=O)NCC(F)(F)F)nc(-c3cccc(-c4cccc(F)c4)c3)c2[C@H]1CCO (some centres undefined)	-	-	-	-	0	-	-	-	-	-	-
O=C(NCc1ccccc1)c1cc(C2CCCCN2C(=O)c2cccs2)on1 (centres undefined)	-	-	-	-	0	-	-	-	-	-	-
CN1NC(c2ccccc2)NN(C)C1=O	-	-	-	-	0	-	-	-	-	-	-
O=C(COc1ccc(Cl)cc1Cl)Nc1ccc(-c2ccc(N3CCOCC3)nn2)cc1	0	0	0	0	0	0	-	-	-	-	-
COc1cccc(C(=O)N=c2sc3c(C)ccc(OC)c3n2C)c1	97	0	0	0	0	68	0	0	0	0	0
CCNC(=O)C1(C)CCCN(Cc2noc(-c3c(C)noc3C)n2)C1 (centres undefined)	-	-	-	-	0	-	-	-	-	-	-
Cn1c2ccccc2c(=O)c2ccc(-c3ccc4c(c3)OCO4)cc21	72.9	72.3	0	0	0	57.8	0	52.8	79.2	54.9	0
Cc1cc(C)c2nc(NC(=O)c3ccc([N+](=O)[O-])o3)sc2c1	0	0	0	0	0	0	-	-	-	-	-
O=C(Nc1cccnc1)c1cc(-c2ccccc2)on1	69	75	0	0	0	0	0	0	86	75	0
O=C1c2ccccc2C(=O)c2[nH]cnc21	-	-	-	-	0	-	-	-	-	-	-
Nc1nc2ccccc2cc1C(=O)NCc1ccc(-c2ccccc2)cc1	-	-	-	-	0	-	-	-	-	-	-
CCCCCCSC1=C(C#N)C(=O)NC2(CCCCC2)S1	0	0	0	0	0	59.2	0	86.9	94.5	0	88.5
O=C(COc1ccccc1)Nc1cccc(-c2ccc(N3CCOCC3)nn2)c1	53	61	0	0	0	0	0	0	76	66	0
Cc1ccc(CNC(=O)c2c(-c3ccccc3Cl)noc2C)cc1	0	0	0	0	0	0	-	-	-	-	-
CC(=O)c1cnc(Nc2cccc(Cl)c2Cl)s1	0	53	0	0	0	0	62	58	86	61	0
Cc1cc(=O)n2c(nc3ccccc32)[nH]1	0	0	0	0	0	0	-	-	-	-	-
Cc1ccc(NC(=O)/C(Cl)=C\c2ccccc2)cc1	91	94	0	0	0	86	83	87	100	84	75
O=[N+]([O-])c1cccn2cc(-c3ccc(Br)cc3)nc12	0	0	0	0	0	0	-	-	-	-	-
COc1cc(CN(CC2CCCO2)C(=O)c2cccs2)cc(OC)c1OC (centres undefined)	78	0	0	0	0	0	0	0	0	0	0
Clc1ccccc1-c1nnc(-c2ccccc2Cl)o1	0	82.6	0	0	0	77.0	79.2	82.9	93.9	69.0	50.2
CCOC(=O)c1c(CN2CCN(C)CC2)oc2ccc(OC)cc12	0	0	0	0	0	0	-	-	-	-	-
Cc1ccsc1/C=N/NC(=O)CO	0	0	0	0	0	0	-	-	-	-	-
COCC(=O)NCc1ccc2c(c1)cc(C)n2C	0	0	0	0	0	0	-	-	-	-	-
